Shown are actives, neighbours in structure and some others; about 12% of the full set was active somewhere.
Lmaj promast: inhibitors of Leishmania major promastigote growth; Leishmania major promastigotes, resazurin fluorescence viability; inhibition, % at 10 µM; 200,000 tested, 9% active; AID 1063; in the data active = inhibition above about 50%;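 also: promastigotes grown with compound for 44 hours at 28 °C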
RAM network inh: yeast RAM network inhibition. S. cerevisiae dse1pr::URA3 reporter, 5-FOA growth OD615, 2 d; analog-sensitive cbk1-as2 kinase mutant strain. inhibition, % at 50 µM. 190,000 tested, 1.8% active. AID 868;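 active = inhibition above a set limit, 3 SD over mean compound inhibition, cut at about 8.4% in these data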;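 also: inhibition rescues growth on 5-FOA so higher OD means more RAM inhibition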
WT yeast gro inh: growth inhibition of WT yeast, mitochondrial fusion screen | inhibition, % at 10 µM | 190,000 tested, 2.1% active | mitochondrial fusion phenotypic screen, WT strain; in the data active = inhibition above about 58%; tested in S. cerevisiae
ABCB1 inh: human ABCB1 inhibition, ABCG2 as counter-screen; CCRF-Adr cells, JC-1 efflux, flow cytometry; inhibition, % at 6.6 µM; 190,000 tested, 0.067% active; in the data active = inhibition above about 40%;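 also: higher value means more JC-1 retained so stronger ABCB1 efflux block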
Target sequence (P08183 whole entry, looked up): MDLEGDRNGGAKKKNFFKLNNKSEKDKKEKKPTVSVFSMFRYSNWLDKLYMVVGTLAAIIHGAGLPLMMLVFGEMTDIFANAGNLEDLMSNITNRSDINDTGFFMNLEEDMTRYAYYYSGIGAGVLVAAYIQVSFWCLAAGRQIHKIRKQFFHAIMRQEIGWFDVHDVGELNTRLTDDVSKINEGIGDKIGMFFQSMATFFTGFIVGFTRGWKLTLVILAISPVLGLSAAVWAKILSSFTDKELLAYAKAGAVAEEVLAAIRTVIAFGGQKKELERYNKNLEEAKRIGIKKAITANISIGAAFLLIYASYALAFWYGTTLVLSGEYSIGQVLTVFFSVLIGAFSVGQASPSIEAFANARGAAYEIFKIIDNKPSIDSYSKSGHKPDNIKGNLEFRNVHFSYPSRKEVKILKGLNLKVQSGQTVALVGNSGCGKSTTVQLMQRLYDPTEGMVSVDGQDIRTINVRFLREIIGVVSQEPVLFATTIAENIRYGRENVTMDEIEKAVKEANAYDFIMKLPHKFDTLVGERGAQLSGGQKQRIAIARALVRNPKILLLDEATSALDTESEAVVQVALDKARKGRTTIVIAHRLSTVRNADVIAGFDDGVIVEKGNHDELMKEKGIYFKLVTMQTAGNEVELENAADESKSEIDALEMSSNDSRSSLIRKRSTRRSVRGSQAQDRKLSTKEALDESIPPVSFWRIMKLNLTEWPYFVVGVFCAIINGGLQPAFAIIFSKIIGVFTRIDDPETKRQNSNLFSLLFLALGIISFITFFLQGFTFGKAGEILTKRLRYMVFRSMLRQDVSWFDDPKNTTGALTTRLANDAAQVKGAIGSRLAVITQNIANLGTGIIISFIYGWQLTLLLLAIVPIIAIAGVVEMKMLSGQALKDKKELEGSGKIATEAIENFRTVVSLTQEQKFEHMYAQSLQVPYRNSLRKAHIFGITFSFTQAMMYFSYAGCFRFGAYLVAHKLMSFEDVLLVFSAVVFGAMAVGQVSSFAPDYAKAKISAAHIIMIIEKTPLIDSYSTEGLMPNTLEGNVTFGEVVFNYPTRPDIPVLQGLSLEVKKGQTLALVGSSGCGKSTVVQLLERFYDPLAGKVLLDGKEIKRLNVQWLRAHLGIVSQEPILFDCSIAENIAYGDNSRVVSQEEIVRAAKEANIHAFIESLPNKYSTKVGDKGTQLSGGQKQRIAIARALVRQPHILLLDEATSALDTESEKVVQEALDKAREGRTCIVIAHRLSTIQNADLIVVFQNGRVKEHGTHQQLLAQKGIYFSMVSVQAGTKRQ
ABCG2 block: blocks JC-1 efflux by human ABCG2 transporter; IgMXP3 cells, flow cytometry; inhibition, % at 6.6 µM; 190,000 tested, 0.1% active;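 active = inhibition above 80%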
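System: two drug-resistant human cell lines, ABCG2 and ABCB1; controls: nicardipine high and DMSO low controls; times: 10 min exposure at 25 °C with rotation, no wash; detection: flow cytometry of retained JC-1 fluorescence; read-out basis: percent efflux inhibition, scaled nicardipine 100% to DMSO 0%; doses: one concentration, 6.6 µM final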
Hits are given with their value; i = inactive.

SMILES	Lmaj promast	RAM network inh	WT yeast gro inh	ABCB1 inh	ABCG2 block
Cc1cc(N)ccc1N1CCCC1	58	i	i	i	i
CC(C)c1cc(C(=O)N/N=C/c2cccnc2)n[nH]1	i	i	i	i	i
O=c1c2ccccc2c(C=NCCCN2CCOCC2)c(O)n1Cc1ccc2c(c1)OCO2	85.6	i	i	i	i
CCOC(=O)N1CCC(Nc2c(Nc3cccc(CC)c3)c(=O)c2=O)CC1	i	i	i	i	i
CCOC(=O)c1c(C)nc(C)c(C(=O)OCC)c1-c1ccc(Br)cc1	i	i	i	i	i
NC(=O)C1c2ccccc2CSc2ccccc21 (stereo not given)	i	i	i	i	i
CC(C)Cc1cc(C(=O)Nc2sc3c(c2C#N)CCC3)no1	i	10	i	i	i
OC(COc1ccccc1)CN1CCCCCC1 (stereo not given)	i	i	i	i	i
Cc1ccc2oc(C(Cl)(Cl)Cl)cc(=O)c2c1	56.3	i	i	i	i
COc1ccccc1C1CC(c2ccc(Br)cc2)=NN1C(=O)c1cccnc1 (stereo not given)	51	i	i	i	i
CCOc1ccc(NC(=O)CN2CC(c3ccccc3)CC2=O)cc1 (stereo not given)	i	i	i	i	i
COc1ccc(OC)c(NC(=O)CC2SC(=Nc3ccccc3)N(CCc3ccccn3)C2=O)c1 (stereo not given)	54.9	i	i	i	i
O=C1NC2(C=Cc3c(ccc4ccccc34)O2)Oc2ccccc21 (stereo not given)	i	i	i	i	i
CN1CCC2(CC1)Nc1nc(SCc3ccc(Cl)cc3)nn1C1=C2CN(C)CC1	97	i	66	i	i
COc1ccccc1C(=O)Nc1nnc(SCC(=O)Nc2ccc3c(c2)oc2ccccc23)s1	96	i	i	i	i
CC(=O)NC/C(C)=N\Nc1ccc([N+](=O)[O-])cc1	63	i	78	i	i
Cn1c(=O)c(C(=O)CN2CCOCC2)c(N)n(Cc2ccccc2)c1=O	i	i	i	i	i
Cc1nnc(SCC(=O)N(Cc2ccccc2)C(C)(C)C)[nH]c1=O	i	i	i	i	i
COc1ccc(C(C[N+](=O)[O-])c2c(C)cc3ccccn23)cc1 (stereo not given)	98.6	i	i	i	i
Fc1ccc(CSc2ccc3nnc(-c4cccnc4)n3n2)cc1	66	i	i	i	i
COC(=O)c1ccc(NC(=O)CSC2=Nc3ccccc3C3CC=NN23)cc1 (stereo not given)	54.7	i	i	i	i
Cc1ccc(CNC(=O)C2CCN(S(=O)(=O)c3c(C)noc3C)CC2)cc1	98.5	i	i	i	i
CCOC(=O)N1CCN(c2cc(N3CCN(CC)CC3)c(F)cc2[N+](=O)[O-])CC1C (stereo not given)	100	i	i	i	i
O=C(COC(=O)c1ccc([N+](=O)[O-])s1)Nc1ncc(C(F)(F)F)cc1Cl	i	i	81.6	i	i
Cn1nnnc1SCC(=O)C(C)(C)C	i	i	i	i	i
SMILES	Lmaj promast	RAM network inh	WT yeast gro inh	ABCB1 inh	ABCG2 block
COc1ccccc1/C=C/C(=O)NCc1ccccn1	i	i	i	i	i
C=CCOc1c(Cl)cc(CNc2nccs2)cc1OC	i	i	i	i	i
O=C(/C=C/Nc1cccc(C(F)(F)F)c1)C(F)(F)F	i	i	65.4	i	i
Cc1c(Cl)cccc1NC(=S)NC1CCN(Cc2ccccc2)CC1	86	i	i	i	i
c1ccc2cc(CN3CCOCC3)ccc2c1	54	i	i	i	i
O=C(NCc1ccccc1)C(=O)NCC(c1ccco1)N1CCN(c2ccccc2F)CC1 (stereo not given)	i	i	i	i	i
CCOC(=O)CCS(=O)(=O)c1ccc(-c2ccc(S(=O)(=O)CCC(=O)OCC)cc2)cc1	i	i	i	i	i
CCC(=O)NC1OC(CO)C(O)C(O)C1O (stereo not given)	i	i	i	i	i
CCCCSc1nnc(CNC(=O)C23CC4CC(CC(C4)C2)C3)n1Cc1ccccc1	i	i	58.5	i	i
CCOC(=O)C1CCCN(Cc2sccc2C)C1 (stereo not given)	i	i	i	i	i
CC1(C(=O)NCc2ccc(Cl)c(Cl)c2)Oc2ccccc2NC1=O (stereo not given)	i	i	i	i	i
